Experimental data of several laboratories.
Target: Protein-tyrosine kinase 2-beta (PTK2B, Homo sapiens, UniProt Q14289)

Compound	test	setting	endpoint	value
Cn1cc(-c2cc(F)cc(N3CCn4c(cc5c4CCCC5)C3=O)c2CO)cc(Nc2ccc(N3CCN(C4COC4)CC3)cn2)c1=O	enzyme activity, inhibitor	0.1 µM	inhibition	6%
O=c1[nH]c2ccccc2n1C1CCN(Cc2ccc(-c3[nH]c4cc5ncnc5cc4nc3-c3ccccc3)cc2)CC1	enzyme activity	0.5 µM	remaining activity	105%
Cn1cncc1[C@@](O)(COc1ccc(C#N)cc1-c1ccc(OC(F)(F)F)cc1)c1ccc(C#N)cc1	cell-free assay, competition with immobilised ligand	1 µM	remaining binding	100%
Nc1ncc(-c2nc(N3CCOCC3)nc(N3CCOCC3)n2)c(C(F)F)n1	binding, competition with immobilised ligand	10 µM	remaining binding	70%
COc1ncccc1-c1cnn2ccc(N3CCN(C(=O)OC(C)C)CC3)nc12	binding, competition with immobilised ligand	1 µM	remaining binding	100%
Cc1nn(C)cc1-c1nc2c(N3CCN(Cc4ccc(Cl)cc4)CC3)c(Cl)cnc2[nH]1	binding, competition with immobilised ligand	1 µM	remaining binding	100%
N#CC1(c2ccccn2)CCN(Cc2cc(C(=O)O)c(=O)n3ccccc23)CC1	cell-free assay, competition with immobilised ligand	1 µM	remaining binding	100%
Cn1cc(-c2cccc(N3CCc4c(sc5c4CC(C)(C)C5)C3=O)c2CO)cc(Nc2ccncn2)c1=O	enzyme activity, inhibitor	1 µM	inhibition	2%
